Compound activity deposited in PubChem BioAssay by Johns Hopkins Ion Channel Center.
This is a sample that favours compounds with a hit; in the whole collection about 3.1% have one here.
KCNQ1 pot = human KCNQ1 channel potentiation or activation; B-score at 10 µM; P51787; AID 2648; CHO-K1 KCNQ1, thallium flux FluxOR fluorescence; hits give high values; hit rate 0.35% among 310,000;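 active means fluorescence ratio B-score, a plate-corrected score, at least three library SD, with initial intensity B-score within 5 SD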
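Medium – assay buffer, equal DMSO in all wells · Material – CHO-K1 cell line with stable KCNQ1 potassium channel expression · Signal – kinetic FluxOR thallium fluorescence, 10-s 1-Hz baseline, 110-s post-stimulus read · Compound – single concentration per compound, DMSO matched to controls · Schedule – 37 °C overnight plating, 90-min dark dye load, 20-min compound pretreatment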
hERG protect = hERG (human) protection from proarrhythmic block | Q12809 | CHO-hERG, FluxOR thallium flux, dofetilide IC70 present | activation (rescue from dofetilide block), less the hit threshold, % at 10 µM | hit rate 0.51% among 310,000;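 active means activation above the mean of controls blocked by dofetilide plus 5 SD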;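 further: thallium influx through hERG after potassium depolarization seen as dye fluorescence rise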
KCNK3 block = human KCNK3 channel inhibition, primary screen | O14649 | CHO-KCNK3 thallium flux, FluxOR fluorescence; hits give low values | B-score at 10 µM | hit rate 0.84% among 340,000 | AID 602410;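 active means B-score under library mean minus 4 SD, starting fluorescence ratio at most library mean plus 5 SD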;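 further: more negative B-score means stronger inhibition of thallium flux through KCNK3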
KCNQ1 inh = blocks the human KCNQ1 potassium channel; P51787; CHO-K1 KCNQ1, FluxOR thallium flux fluorescence; hits give high values; B-score at 10 µM; hit rate 1.3% among 310,000;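 active means compounds whose thallium flux B-score, printed positive for inhibition, exceeds three library SD while starting fluorescence stays within three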;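 further: channel opened by potassium depolarization with thallium stimulus after 20 min compound exposure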
KCNK9 inh = inhibitors of human KCNK9 two-pore domain potassium channel. Q9NPC2. hit rate 1.2% among 310,000. B-score at 10 µM. AID 488922. HEK293 KCNK9, FluxOR thallium flux fluorescence; hits give low values;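 active means ratio B-score over 3 SD below the library mean, with starting fluorescence within 5 SD of its mean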;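 further: negative B-score means less thallium flux so channel inhibition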
Target sequence (Q9NPC2 whole entry, looked up, the tested form may be a part): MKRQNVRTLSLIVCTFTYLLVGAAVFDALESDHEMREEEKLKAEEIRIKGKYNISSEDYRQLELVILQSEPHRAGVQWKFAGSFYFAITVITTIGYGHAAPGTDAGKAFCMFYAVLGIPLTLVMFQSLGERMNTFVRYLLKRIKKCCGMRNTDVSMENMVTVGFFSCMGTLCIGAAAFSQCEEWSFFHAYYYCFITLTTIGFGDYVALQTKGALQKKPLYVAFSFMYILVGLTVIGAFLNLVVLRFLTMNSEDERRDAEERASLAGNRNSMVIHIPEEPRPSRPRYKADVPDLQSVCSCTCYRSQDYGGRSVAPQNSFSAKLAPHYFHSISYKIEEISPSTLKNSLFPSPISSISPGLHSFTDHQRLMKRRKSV
KCNK9 block conf = human KCNK9 inhibitor confirmation; shares compounds with KCNK9 inh; HEK293 KCNK9 cells, FluxOR thallium flux fluorescence; inhibition, % at 10 µM; hit rate 43% among 4,900;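 active means thallium signal inhibited by more than 5 SD of the compound-free buffer control wells, on both duplicate plates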
Kir21 sel = tests whether KCNK9 modulators also affect mouse Kir2.1; shares compounds with KCNK9 inh; Kir2.1 cells, FluxOR thallium flux fluorescence; inhibition, % at 10 µM; hit rate 4% among 4,900; AID 492993;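 active means thallium signal drop more than 5 SD beyond the mean of the no-compound control wells, seen in both duplicate plates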;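 further: signal is fluorescence rise after thallium addition divided by baseline fluorescence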
HEK293 Tl ctr = non-induced cell nonspecific activity of KCNK9 modulators; AID 492997; shares compounds with KCNK9 inh; hit rate 40% among 4,900; non-induced KCNK9-HEK293, FluxOR thallium flux; inhibition, % at 10 µM;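 active means thallium signal drop beyond 5 SD of the untreated control mean, on both duplicate plates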
Large screens that a line does not name were inactive (follow-up assays come after a bar, where shown).

O=C(CCc1nc2ccccc2s1)OCc1ccccc1	none | KCNK9 block conf inactive | Kir21 sel inactive | HEK293 Tl ctr inactive
Cc1ccc(SCc2c(-c3ccccc3)nn(C)c2Cl)cc1	KCNQ1 inh 6, KCNK9 inh -8.5 | KCNK9 block conf 42% | Kir21 sel 34% | HEK293 Tl ctr 47%
CC1(C)Cc2ccccc2C(N/N=C/c2ccc(Cl)cc2)=N1	none | KCNK9 block conf inactive | Kir21 sel inactive | HEK293 Tl ctr inactive
CCOC(=O)c1sc(NC(=S)NC(=O)c2ccccc2)c(C(=O)OCC)c1C	none
Brc1ccc(Oc2ncc(CN3CCN(c4ccccc4)CC3)s2)cc1	none | KCNK9 block conf inactive | Kir21 sel inactive | HEK293 Tl ctr inactive
COc1cc(-c2nc(-c3ccccc3)c(-c3cc([N+](=O)[O-])ccc3C)[nH]2)cc(OC)c1OC	KCNK3 block -11, KCNQ1 inh 9, KCNK9 inh -14 | KCNK9 block conf 60% | Kir21 sel inactive | HEK293 Tl ctr 24%
O=C(c1cccs1)C1CCCN(Cc2nc(Cc3ccccc3F)no2)C1 (centres undefined)	none | KCNK9 block conf inactive | Kir21 sel inactive | HEK293 Tl ctr inactive
O=C(O)CCC1(CCC(=O)O)CCCC(CCC(=O)O)(CCC(=O)O)C1=O	none (no result: KCNQ1 pot, hERG protect, KCNQ1 inh, KCNK9 inh)
CCC1C(=O)CC(c2ccco2)NC1c1ccco1 (centres undefined)	none
Cc1ccc(S(=O)(=O)NN2C(=O)/C(=C/c3cccc(F)c3)SC2=S)cc1	KCNQ1 pot 10 | KCNK9 block conf inactive | Kir21 sel inactive | HEK293 Tl ctr inactive
O=C(NCC(NS(=O)(=O)OCC(Cl)(Cl)Cl)c1ccccc1)C(F)(F)F (centres undefined)	none
COc1ccc(OCC(O)CN2CC(C)OC(C)C2)cc1 (centres undefined)	none
Cc1ccc(S(=O)(=O)n2nccc2-c2c(-c3ccc(Cl)cc3)noc2C)cc1	KCNK9 inh -12 | KCNK9 block conf inactive | Kir21 sel inactive | HEK293 Tl ctr 36%
CCc1ccc(NC(=O)c2ccc(C3SCC(=O)N3CCc3ccccc3)cc2)cc1 (centres undefined)	none | KCNK9 block conf inactive | Kir21 sel inactive | HEK293 Tl ctr inactive
O=C(Nc1ccc(F)cc1)N1CCN(C(=O)C2CCCO2)CC1 (centres undefined)	none
CCN(CC)c1ccc(CNc2ccc(Br)cn2)cc1	none | KCNK9 block conf inactive | Kir21 sel inactive | HEK293 Tl ctr inactive
COC(=O)c1nn(-c2cccc(C)c2)c2nnc(Cc3ccc(C)cc3)c(=O)n12	none
COc1ccc(NCc2cccnc2)cc1	none
O=[N+]([O-])c1ccc(S(=O)(=O)NCC(c2ccco2)N2CCc3ccccc3C2)cc1 (centres undefined)	none
Cc1ccc(S(=O)(=O)N2CCN(C3CC(=O)N(CCc4ccccc4)C3=O)CC2)cc1C (centres undefined)	none | KCNK9 block conf inactive | Kir21 sel inactive | HEK293 Tl ctr inactive
COc1ccc(CCNC(=O)c2c(O)c3ccccc3n(C)c2=O)cc1	none | KCNK9 block conf inactive | Kir21 sel inactive | HEK293 Tl ctr inactive
CC(C)CN1C(=S)SC(C)(C)C1n1oc(=O)n(-c2ccccc2)c1=O (centres undefined)	none | KCNK9 block conf inactive | Kir21 sel inactive | HEK293 Tl ctr inactive
Cc1ccc2[nH]nc(C(=O)N3CCCC(C(=O)c4ccc(Cl)cc4)C3)c2c1 (centres undefined)	none | KCNK9 block conf inactive | Kir21 sel inactive | HEK293 Tl ctr inactive
CCOC(=O)c1ccc(N2C(=O)c3n[nH]c(-c4ccco4)c3C2c2cccc([N+](=O)[O-])c2)cc1 (centres undefined)	KCNK9 inh -9.44 | KCNK9 block conf 64.0% | Kir21 sel inactive | HEK293 Tl ctr 30.5%
CCOC(=O)c1c(C)oc2cc(Br)c(OC(C)C(=O)OCC)cc12 (centres undefined)	none | KCNK9 block conf inactive | Kir21 sel inactive | HEK293 Tl ctr inactive
CC(NC(=O)COC(=O)c1cccs1)c1ccccc1 (centres undefined)	none
Cn1c(=O)c(C(=O)NCCCc2ccccc2)c(O)c2ccccc21	none | KCNK9 block conf inactive | Kir21 sel inactive | HEK293 Tl ctr 28%
CCn1cnc2c1c(=O)n(Cc1cccc([N+](=O)[O-])c1)c(=O)n2Cc1ccccc1	none | KCNK9 block conf inactive | Kir21 sel inactive | HEK293 Tl ctr inactive
Cc1cc(OC(=O)c2ccccc2C(F)(F)F)c([N+](=O)[O-])c(=O)[nH]1	none
Oc1ccc2ccccc2c1CN1CCN(C/C=C/c2ccccc2)CC1	none | KCNK9 block conf inactive | Kir21 sel inactive | HEK293 Tl ctr inactive
CCCCOC(=O)c1ccc(NC(=O)c2ccccc2OC)cc1	KCNK9 inh -9.2 | KCNK9 block conf 74% | Kir21 sel inactive | HEK293 Tl ctr 32%
CC1CCC(C(C)C)C(OC(=O)C[n+]2cc(-c3ccc(Cl)cc3)n3c2CCC3)C1 (centres undefined)	KCNK9 inh -13 | KCNK9 block conf 48% | Kir21 sel 44% | HEK293 Tl ctr inactive
COc1ccc(CNC(=O)c2cc(=O)c3ccccc3o2)cc1	none
O=c1c2ccccc2nc(-c2ccc([N+](=O)[O-])cc2)n1O	none
COc1ccc(/C=C2\SC(=O)N(CC(=O)Nc3ccccc3O)C2=O)cc1OC	none
CN(Cc1ccccc1F)C(=O)c1ccc(Oc2ccccc2)cc1	none | KCNK9 block conf inactive | Kir21 sel inactive | HEK293 Tl ctr inactive
Cc1ccccc1N1CCN(C2CCCN(C(=O)c3csc(C(C)C)n3)C2)CC1 (centres undefined)	none | KCNK9 block conf inactive | Kir21 sel inactive | HEK293 Tl ctr inactive
Cc1cc(NC(=O)c2ccccc2C)ccc1NC(=O)c1ccccc1Cl	none
Cc1ccccc1OCC(=O)N1N=C(C(F)(F)F)CC1(O)C(C)(C)C (centres undefined)	none
CC(C)Cn1cnc2c(c(-c3ccccc3)c(-c3ccccc3)n2Cc2ccco2)c1=N	KCNQ1 inh 9, KCNK9 inh -9.9 | KCNK9 block conf 68% | Kir21 sel 56% | HEK293 Tl ctr 28%
Cc1cc(C)c(C(=O)N2CCCC(Nc3ccc(C)c(C)c3)C2)o1 (centres undefined)	none | KCNK9 block conf inactive | Kir21 sel inactive | HEK293 Tl ctr inactive
CC1=NN(C(=O)COc2ccc(C)c(C)c2)C(O)(c2ccc(Cl)cc2)C1 (centres undefined)	KCNK9 inh -14 | KCNK9 block conf 50% | Kir21 sel inactive | HEK293 Tl ctr 35%
CCOc1ccccc1CNC(=O)c1cc2oc3ccccc3c2n1CC	KCNK9 inh -9.06 | KCNK9 block conf 50.0% | Kir21 sel inactive | HEK293 Tl ctr 29.5%
O=C1COc2ccc(C(=O)COC(=O)COc3ccccc3[N+](=O)[O-])cc2N1	none
